Measurements published in ChEMBL document CHEMBL4138212, “Novel triazine dimers with potent antitrypanosomal activity” (Eur J Med Chem, 2018).
Active and inactive are the calls of the source. The rule behind the calls is not given here.

What was measured:
[1] = Cytotoxicity against human MRC5 SV2 cells assessed as decrease in cell viability after 72 hrs by resazurin dye-based fluorometric method; conditions: MRC-5 SV2, 72 h
Plasmodium falciparum = experiment: Antiplasmodial activity against chloroquine-resistant Plasmodium falciparum K1 infected in human O-positive erythrocytes assessed as decrease in parasitaemia after 72 hrs by NBT dye-based spectrophotometric method; type: functional, organism-based; conditions: K1, 72 h
Trypanosoma cruzi = experiment: Antitrypanosomal activity against beta-galactosidase expressing nifurtimox-sensitive Trypanosoma cruzi Tulahuen CL2 infected in human MRC5 SV2 cells assessed as decrease in parasite burden after 168 hrs by spectrophotometric method; type: functional, organism-based; conditions: Tulahuen CL2, MRC-5 SV2, 168 h
[2] = test system: Trypanosoma brucei brucei; experiment: (§1) Antitrypanosomal activity against suramin-sensitive Trypanosoma brucei brucei Squib 427 infected in Swiss mouse assessed as increase in mouse survival at 10 mg/kg administered first dose orally 1/2 hrs prior to infection followed by dosed intraperitoneally as qd for 5 days measured on day 14 post infection; type: functional, organism-based
Procedure, shortened: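 Female Swiss mice, 6 per group, were infected IP with about 1×10⁴ trypanosomes in 0.25 ml PBS-diluted donor blood on day 0. The first dose was given orally ½ h before infection, then IP for 5 days. Vehicles were 100% DMSO or DMSO/PEG200 (1/50); suramin was formulated in PBS. Mortality was monitored daily, ill animals were euthanized, and survivors were counted on day 14 post-infection.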

[3] = test system: Trypanosoma brucei brucei; experiment: as §1, with “reduction” for “increase”, “parasitemia” for “mouse survival”, “4 of compound dosing by Giemsa staining-based microscopic method relative to control” for “14 post infection”; type: functional; design: scale not given: the % may be the effect or the level left
Procedure, shortened: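 Female Swiss mice, 6 per group, were infected IP with about 1×10⁴ trypanosomes on day 0. The first dose was given orally ½ h before infection, then IP for 5 days, in DMSO, DMSO/PEG200 (1/50) or PBS for suramin. On day 4, tail-vein blood smears were Giemsa-stained and counted microscopically. Activity = 100 − (mean parasitemia treated/mean vehicle-infected control)×100.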

[4] = test system: Trypanosoma brucei brucei; experiment: Antitrypanosomal activity against suramin-sensitive Trypanosoma brucei brucei Squib 427 after 72 hrs by resazurin dye-based fluorometric method; type: functional, organism-based; conditions: Squib 427, 72 h
Procedure, shortened: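 Bloodstream parasites in HMI-9 with 10% heat-inactivated FBS at 7×10⁴/mL were exposed to five 4-fold dilutions from 64 µg/mL for 72 h at 37 °C in 5% CO₂. IC₅₀ comes from % growth reduction versus controls, as the mean of at least two independent determinations.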

[5] = test system: Trypanosoma brucei rhodesiense; experiment: Antitrypanosomal activity against Trypanosoma brucei rhodesiense STIB-900 after 72 hrs by resazurin dye-based fluorometric method; type: functional, organism-based; conditions: STIB-900, 72 h
Procedure, shortened: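 Parasites in HMI-9 with 10% heat-inactivated FBS at 2×10⁴/mL were exposed to five 4-fold dilutions from 64 µg/mL for 72 h at 37 °C in 5% CO₂. IC₅₀ comes from % growth reduction versus controls, as the mean of at least two independent determinations.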

Leishmania infantum = experiment: Antileishmanial activity against amastigote stage of Leishmania infantum MHOM/MA(BE)/67 infected in mouse primary peritoneal macrophages assessed as decrease in parasite burden after 120 hrs by Giemsa staining-based microscopic method; type: functional, organism-based; conditions: MHOM/MA(BE)/67, 120 h

Structure (SMILES) | IC50 [1] [µM] | IC50 (Trypanosoma cruzi) [nM] | also measured
CCN(CC)CCCC(C)Nc1ccnc2cc(Cl)ccc12 (stereo not drawn) [CHLOROQUINE] | > 64 | – | –
CO[C@H]1O[C@@H]2O[C@@]3(C)CC[C@H]4[C@H](C)CC[C@@H]([C@H]1C)[C@@]24OO3 | > 64 | – | IC50 (Plasmodium falciparum): 20 nM
CC1CS(=O)(=O)CCN1/N=C/c1ccc([N+](=O)[O-])o1 (stereo not drawn) [NIFURTIMOX] | > 64 | 700 | –
CCCCCCCCCCCCCCCCOP(=O)([O-])OCC[N+](C)(C)C [MILTEFOSINE] | > 64 | – | –
Cc1ccc(C(=O)Nc2ccc(S(=O)(=O)O)c3cc(S(=O)(=O)O)cc(S(=O)(=O)O)c23)cc1NC(=O)c1cccc(NC(=O)Nc2cccc(C(=O)Nc3cc(C(=O)Nc4ccc(S(=O)(=O)O)c5cc(S(=O)(=O)O)cc(S(=O)(=O)O)c45)ccc3C)c2)c1 [SURAMIN] | > 64 | – | Activity [2]: Active; Activity [3]: 100%
O=C(Cn1ccnc1[N+](=O)[O-])NCc1ccccc1 [BENZNIDAZOLE] | > 64 | 2560 | –
Cc1cc(C)c(Nc2nc(Nc3ccc(C#N)cc3)nc(Nc3ccc(Nc4nc(Nc5ccc(C#N)cc5)nc(Nc5c(C)cc(C)cc5C)n4)cc3)n2)c(C)c1 | > 64 | > 64000 | IC50 (Plasmodium falciparum): > 64000 nM; IC50 [4]: 530 nM; IC50 [5]: 20 nM; IC50 (Leishmania infantum): > 64 µM
Nc1nc(N)nc(Nc2ccc([As]3SCC(CO)S3)cc2)n1 (stereo not drawn) [MELARSOPROL] | 7.4 | – | –
